Assay results: ChEMBL document CHEMBL1123441, “Carrier-linked primaquine in the chemotherapy of malaria” (J Med Chem, 1986)
Values joined by “and” are separate entries in the source; they are usually repeats but may differ in a detail not shown here. Identical values can stand only once.

How the values were obtained:
Mus musculus [1] = species on record: Mus musculus; assay: Compound is evaluated for therapeutic efficacy; format: ADME, organism-based; conditions: in vivo
In short: (§1)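 Female A/J mice (~20 g, groups of 6–8) inoculated via tail vein with 10^4 Plasmodium berghei sporozoites. Drug, conjugate or carrier alone in 0.5 mL PBS given intravenously 2–3 h later; doses as mg primaquine base/kg. Giemsa-stained thin blood smears were read up to day 12, and mice without parasitemia by day 12 were scored cured. An untreated control group was run per experiment. CPD50 came from probit-transformed dose–response data, with results pooled from at least two experiments.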

[2] = (§2) Compound is evaluated for acute lethal toxicity by intravenous administration; format: organism-based; conditions: mouse, in vivo
In short: (§3)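 Noninfected mice in groups of eight, given a single intravenous injection of varying doses (mg primaquine base/kg) of free or protein-coupled drug. Highest conjugate dose was limited by solubility.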

Mus musculus [3] = assay: as §2; format: organism-based; conditions: in vivo; in short: as §3
Mus musculus [4] = assay: Free and protein-conjugated compound is evaluated for curative effect, at the 11 mg/kg; format: functional; in short: as §1
Mus musculus [5] = assay: Free and protein-conjugated compound is evaluated for curative effect, at the 14.5 mg/kg; format: functional; in short: as §1
Mus musculus [6] = assay: Free and protein-conjugated compound is evaluated for curative effect, at the 7 mg/kg; format: functional; in short: as §1
Mus musculus [7] = assay: Free and protein-conjugated compound is evaluated for curative effect, at the 8 mg/kg; format: functional; in short: as §1
Mus musculus [8] = assay: Free and protein-conjugated compound is evaluated for curative effect, at the 9.5 mg/kg; format: functional; in short: as §1
[9] = Ratio of LD50 (lethal toxicity in mice) to that of CPD50 (therapeutic efficacy); format: organism-based; conditions: mouse, in vivo
In short: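 Therapeutic index as LD50/CPD50 (mg primaquine base/kg). LD50 came from probit analysis of deaths after intravenous dosing of noninfected mice, groups of eight. CPD50 came from probit analysis of cure (no parasitemia by day 12) in A/J mice given intravenous drug 2–3 h after intravenous inoculation of 10^4 P. berghei sporozoites.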

**Q.** Which results are given for `COc1cc(NC(C)CCCN)c2ncccc2c1` (centres undefined) [PRIMAQUINE]?
**A.** CPD50 (Mus musculus [1]): 13 mg/kg and 20 mg/kg; LD50 [2]: 16 mg/kg; LD10 (Mus musculus [3]): 13 mg/kg; Cure (Mus musculus [4]): 20%; Cure (Mus musculus [5]): 69%; Cure (Mus musculus [6]): 0%; Cure (Mus musculus [7]): 13%; Cure (Mus musculus [8]): 13%; selectivity ratio [9]: 1.2
